From ChEMBL document CHEMBL1152312, “Neopyrrolomycins with broad spectrum antibacterial activity” (2009)
Converted amounts (≈) assume the structure as drawn. The source made the active and inactive calls. The rule behind the calls is not given here.

Key:
Escherichia coli [1] = assay: Antibacterial activity against Escherichia coli 25922 by microdilution method; type: functional
Outline: (§1)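 MIC determined by CLSI broth microdilution; organisms were ATCC strains and clinical isolates.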

Escherichia coli [2] = assay: Antibacterial activity against Escherichia coli 1411 by microdilution method; type: functional; outline: as §1
Klebsiella pneumoniae [3] = assay: Antibacterial activity against Klebsiella pneumoniae 4352 by microdilution method; type: functional; outline: as §1
Staphylococcus aureus [4] = assay: Antibacterial activity against methicillin-resistant Staphylococcus aureus 43300 by microdilution method; type: functional
Outline: (§2)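 MIC values from CLSI broth microdilution. Strains came from the ATCC collection and from clinical isolates.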

Staphylococcus aureus [5] = assay: Antibacterial activity against methicillin-sensitive Staphylococcus aureus 6538 by microdilution method; type: functional; outline: as §2
Staphylococcus aureus [6] = assay: Antibacterial activity against methicillin-sensitive Staphylococcus aureus 29213 by microdilution method; type: functional; outline: as §2
Pseudomonas aeruginosa [7] = assay: Antibacterial activity against Pseudomonas aeruginosa 27853 by microdilution method; type: functional; outline: as §1
Streptococcus pneumoniae [8] = assay: Antibacterial activity against Streptococcus pneumoniae 49619 by microdilution method; type: functional; outline: as §1
Enterococcus faecium [9] = assay: Antibacterial activity against vancomycin-resistant Enterococcus faecium 700221 by microdilution method; type: functional; outline: as §2
HepG2 = assay: Cytotoxicity against human HepG2 cells assessed as effect on cell viability at 43 ug/mL after 48 hrs by celltiter glow assay; type: functional, cell-based
Outline: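 HepG2 grown in MEM with 10% heat-inactivated FBS, 0.10 mM nonessential amino acids, 1 mM pyruvate, 37 °C, 5% CO2. Seeded at 1.25 × 10^5 cells/mL 24 h before treatment. DMSO-dissolved compounds tested over 0.6–128 µg/mL (1% final DMSO) for 48 h. Luminescent CellTiter-Glo viability read-out relative to DMSO control; CC90 taken.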

NHDF = assay: Cytotoxicity against NHDF cells after 48 hrs by celltiter glow assay; type: functional; conditions: Homo sapiens
Outline: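 Fibroblasts kept at 37 °C, 5% CO2 in FGM-2 medium, passage ≤16. Seeded at 1.25 × 10^5 cells/mL 24 h before dosing. Compounds dissolved in DMSO, tested 0.6–128 µg/mL at 1% final DMSO for 48 h. Viability by CellTiter-Glo luminescence, expressed as percent of DMSO control.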

Pseudomonas aeruginosa [10] = assay: Antibacterial activity against Pseudomonas aeruginosa 1473 by microdilution method; type: functional; outline: as §2
Staphylococcus aureus [11] = assay: Antibacterial activity against methicillin-sensitive Staphylococcus aureus 100 ATCC 29213 by microdilution method; type: functional; outline: as §2
Staphylococcus aureus [12] = assay: Antibacterial activity against methicillin-resistant Staphylococcus aureus 1137 by microdilution method; type: functional; outline: as §2
Staphylococcus aureus [13] = assay: Antibacterial activity against methicillin-resistant Staphylococcus aureus 2170 by microdilution method; type: functional; outline: as §2
Staphylococcus aureus [14] = assay: Antibacterial activity against vancomycin-intermediate Staphylococcus aureus 2012 by microdilution method; type: functional; outline: as §2
Staphylococcus aureus [15] = assay: Antibacterial activity against vancomycin-intermediate Staphylococcus aureus 2018 by microdilution method; type: functional; outline: as §2
Staphylococcus aureus [16] = assay: Antibacterial activity against Linezolid, methicillin-resistant Staphylococcus aureus 1725 by microdilution method; type: functional; outline: as §2
Staphylococcus aureus [17] = assay: Antibacterial activity against Linezolid, methicillin-resistant Staphylococcus aureus 1651 by microdilution method; type: functional; outline: as §2
Staphylococcus aureus [18] = assay: Antibacterial activity against community-acquired Staphylococcus aureus 2144 by microdilution method; type: functional; outline: as §2
[19] = test system: Staphylococcus epidermidis; assay: Antibacterial activity against methicillin-sensitive Staphylococcus epidermidis 1597 by microdilution method; type: functional; outline: as §2
[20] = test system: Staphylococcus epidermidis; assay: Antibacterial activity against methicillin-resistant Staphylococcus epidermidis 1452 by microdilution method; type: functional; outline: as §2
[21] = test system: Staphylococcus epidermidis; assay: Antibacterial activity against Staphylococcus epidermidis 495 by microdilution method; type: functional; outline: as §2
Enterococcus faecalis = assay: Antibacterial activity against vancomycin-resistant Enterococcus faecalis 846 by microdilution method; type: functional; outline: as §2
Enterococcus faecium [22] = assay: Antibacterial activity against vancomycin-sensitive Enterococcus faecium 843 by microdilution method; type: functional; outline: as §2
Enterococcus faecium [23] = assay: Antibacterial activity against vancomycin-resistant Enterococcus faecium 1254 by microdilution method; type: functional; outline: as §2
Streptococcus pneumoniae [24] = assay: Antibacterial activity against penicillin-susceptible Streptococcus pneumoniae 866 by microdilution method; type: functional; outline: as §2
Streptococcus pneumoniae [25] = assay: Antibacterial activity against penicillin-resistant Streptococcus pneumoniae 940 by microdilution method; type: functional; outline: as §2
Streptococcus pneumoniae [26] = assay: Antibacterial activity against penicillin-resistant Streptococcus pneumoniae 748 by microdilution method; type: functional; outline: as §2
Streptococcus pneumoniae [27] = assay: Antibacterial activity against quinolone-resistant Streptococcus pneumoniae 376 by microdilution method; type: functional; outline: as §2
Streptococcus pneumoniae [28] = assay: Antibacterial activity against quinolone-resistant Streptococcus pneumoniae 379 by microdilution method; type: functional; outline: as §2
Streptococcus pneumoniae [29] = assay: Antibacterial activity against multidrug-resistant Streptococcus pneumoniae 933 by microdilution method; type: functional; outline: as §2
Streptococcus pneumoniae [30] = assay: Antibacterial activity against Streptococcus pneumoniae 1195 ATCC 49619 by microdilution method; type: functional; outline: as §2
Streptococcus pyogenes = assay: Antibacterial activity against Streptococcus pyogenes 723 by microdilution method; type: functional; outline: as §2
Streptococcus agalactiae = assay: Antibacterial activity against Streptococcus agalactiae 2033 by microdilution method; type: functional; outline: as §2
Moraxella catarrhalis = assay: Antibacterial activity against Moraxella catarrhalis 557 by microdilution method; type: functional; outline: as §2
Haemophilus influenzae [31] = assay: Antibacterial activity against ampicillin-resistant Haemophilus influenzae 1742 by microdilution method; type: functional; outline: as §2
Haemophilus influenzae [32] = assay: Antibacterial activity against Haemophilus influenzae 1224 ATCC 49247 by microdilution method; type: functional; outline: as §2
[33] = test system: Haemophilus parainfluenzae; assay: Antibacterial activity against Haemophilus parainfluenzae 2319 ATCC 7901 by microdilution method; type: functional; outline: as §2
Escherichia coli [34] = assay: Antibacterial activity against Escherichia coli 102 ATCC 25922 by microdilution method; type: functional; outline: as §2
Escherichia coli [35] = assay: Antibacterial activity against extended spectrum beta-lactamase-producing Escherichia coli 2269 by microdilution method; type: functional; outline: as §2
Klebsiella pneumoniae [36] = assay: Antibacterial activity against Klebsiella pneumoniae 2239 by microdilution method; type: functional; outline: as §2
Klebsiella pneumoniae [37] = assay: Antibacterial activity against ampicillin beta-lactamase, multidrug-resistant Klebsiella pneumoniae 2262 by microdilution method; type: functional; outline: as §2
Serratia marcescens = assay: Antibacterial activity against Serratia marcescens 1635 by microdilution method; type: functional; outline: as §2

Oc1cc(Cl)cc(Cl)c1-n1cc(Cl)c(Cl)c1Cl [NEOPYRROLOMYCIN C]
MIC90 (Escherichia coli [1]): 16 µg/mL (≈ 48.3 µM)
MIC90 (Escherichia coli [2]): 16 µg/mL (≈ 48.3 µM)
MIC90 (Klebsiella pneumoniae [3]): 16 µg/mL (≈ 48.3 µM)
MIC90 (Staphylococcus aureus [4]): 1 µg/mL (≈ 3.02 µM)
MBC (Staphylococcus aureus [5]): 8 µg/mL (≈ 24.1 µM)
MIC90 (Staphylococcus aureus [5]): 2 µg/mL (≈ 6.03 µM)
MIC90 (Staphylococcus aureus [6]): 2 µg/mL (≈ 6.03 µM)
MIC90 (Pseudomonas aeruginosa [7]): 32 µg/mL (≈ 96.6 µM)
MIC90 (Streptococcus pneumoniae [8]): 8 µg/mL (≈ 24.1 µM)
MIC90 (Enterococcus faecium [9]): 2 µg/mL (≈ 6.03 µM)
Activity (HepG2): Active
CC90 (NHDF): 43 µg/mL (≈ 130 µM)

Oc1cc(Cl)c(Cl)cc1-n1cc(Cl)c(Cl)c1Cl [NEOPYRROLOMYCIN D]
MIC90 (Escherichia coli [1]): 16 µg/mL (≈ 48.3 µM)
MIC90 (Escherichia coli [2]): 16 µg/mL (≈ 48.3 µM)
MIC90 (Klebsiella pneumoniae [3]): 16 µg/mL (≈ 48.3 µM)
MIC90 (Staphylococcus aureus [4]): 2 µg/mL (≈ 6.03 µM)
MBC (Staphylococcus aureus [5]): 8 µg/mL (≈ 24.1 µM)
MIC90 (Staphylococcus aureus [5]): 2 µg/mL (≈ 6.03 µM)
MIC90 (Staphylococcus aureus [6]): 2 µg/mL (≈ 6.03 µM)
MIC90 (Pseudomonas aeruginosa [7]): 32 µg/mL (≈ 96.6 µM)
MIC90 (Streptococcus pneumoniae [8]): 8 µg/mL (≈ 24.1 µM)
MIC90 (Enterococcus faecium [9]): 4 µg/mL (≈ 12.1 µM)
Activity (HepG2): Active
CC90 (NHDF): 43 µg/mL (≈ 130 µM)

CN[C@H](CC(C)C)C(=O)N[C@H]1C(=O)N[C@@H](CC(N)=O)C(=O)N[C@H]2C(=O)N[C@H]3C(=O)N[C@H](C(=O)N[C@H](C(=O)O)c4cc(O)cc(O)c4-c4cc3ccc4O)[C@H](O)c3ccc(c(Cl)c3)Oc3cc2cc(c3O[C@@H]2O[C@H](CO)[C@@H](O)[C@H](O)[C@H]2O[C@H]2C[C@](C)(N)[C@H](O)[C@H](C)O2)Oc2ccc(cc2Cl)[C@H]1O [VANCOMYCIN]
MIC90 (Pseudomonas aeruginosa [10]): > 64 µg/mL
MIC90 (Staphylococcus aureus [11]): 2 µg/mL (≈ 1.38 µM)
MIC90 (Staphylococcus aureus [12]): 1 µg/mL (≈ 0.69 µM)
MIC90 (Staphylococcus aureus [13]): 1 µg/mL (≈ 0.69 µM)
MIC90 (Staphylococcus aureus [14]): 16 µg/mL (≈ 11 µM)
MIC90 (Staphylococcus aureus [15]): 8 µg/mL (≈ 5.52 µM)
MIC90 (Staphylococcus aureus [16]): 2 µg/mL (≈ 1.38 µM)
MIC90 (Staphylococcus aureus [17]): 1 µg/mL (≈ 0.69 µM)
MIC90 (Staphylococcus aureus [18]): 0.12 µg/mL (≈ 0.0828 µM)
MIC90 [19]: 2 µg/mL (≈ 1.38 µM)
MIC90 [20]: 4 µg/mL (≈ 2.76 µM)
MIC90 [21]: 2 µg/mL (≈ 1.38 µM)
MIC90 (Enterococcus faecalis): > 64 µg/mL
MIC90 (Enterococcus faecium [22]): 2 µg/mL (≈ 1.38 µM)
MIC90 (Enterococcus faecium [23]): > 64 µg/mL
MIC90 (Streptococcus pneumoniae [24]): 0.5 µg/mL (≈ 0.345 µM)
MIC90 (Streptococcus pneumoniae [25]): 0.25 µg/mL (≈ 0.173 µM)
MIC90 (Streptococcus pneumoniae [26]): 0.5 µg/mL (≈ 0.345 µM)
MIC90 (Streptococcus pneumoniae [27]): 0.2 µg/mL (≈ 0.138 µM)
MIC90 (Streptococcus pneumoniae [28]): 0.5 µg/mL (≈ 0.345 µM)
MIC90 (Streptococcus pneumoniae [29]): 1 µg/mL (≈ 0.69 µM)
MIC90 (Streptococcus pneumoniae [30]): 0.25 µg/mL (≈ 0.173 µM)
MIC90 (Streptococcus pyogenes): 0.5 µg/mL (≈ 0.345 µM)
MIC90 (Streptococcus agalactiae): 0.5 µg/mL (≈ 0.345 µM)
MIC90 (Moraxella catarrhalis): > 64 µg/mL
MIC90 (Haemophilus influenzae [31]): > 64 µg/mL
MIC90 (Haemophilus influenzae [32]): > 64 µg/mL
MIC90 [33]: 64 µg/mL (≈ 44.2 µM)
MIC90 (Escherichia coli [34]): > 64 µg/mL
MIC90 (Escherichia coli [35]): > 64 µg/mL
MIC90 (Klebsiella pneumoniae [36]): > 64 µg/mL
MIC90 (Klebsiella pneumoniae [37]): > 64 µg/mL
MIC90 (Serratia marcescens): > 64 µg/mL
